Measurements collected from several papers.
Lines come from different studies, so protocols differ.
Target: Muscle, skeletal receptor tyrosine-protein kinase (MUSK, Homo sapiens, UniProt O15146)
One construct used (O15146 24-869): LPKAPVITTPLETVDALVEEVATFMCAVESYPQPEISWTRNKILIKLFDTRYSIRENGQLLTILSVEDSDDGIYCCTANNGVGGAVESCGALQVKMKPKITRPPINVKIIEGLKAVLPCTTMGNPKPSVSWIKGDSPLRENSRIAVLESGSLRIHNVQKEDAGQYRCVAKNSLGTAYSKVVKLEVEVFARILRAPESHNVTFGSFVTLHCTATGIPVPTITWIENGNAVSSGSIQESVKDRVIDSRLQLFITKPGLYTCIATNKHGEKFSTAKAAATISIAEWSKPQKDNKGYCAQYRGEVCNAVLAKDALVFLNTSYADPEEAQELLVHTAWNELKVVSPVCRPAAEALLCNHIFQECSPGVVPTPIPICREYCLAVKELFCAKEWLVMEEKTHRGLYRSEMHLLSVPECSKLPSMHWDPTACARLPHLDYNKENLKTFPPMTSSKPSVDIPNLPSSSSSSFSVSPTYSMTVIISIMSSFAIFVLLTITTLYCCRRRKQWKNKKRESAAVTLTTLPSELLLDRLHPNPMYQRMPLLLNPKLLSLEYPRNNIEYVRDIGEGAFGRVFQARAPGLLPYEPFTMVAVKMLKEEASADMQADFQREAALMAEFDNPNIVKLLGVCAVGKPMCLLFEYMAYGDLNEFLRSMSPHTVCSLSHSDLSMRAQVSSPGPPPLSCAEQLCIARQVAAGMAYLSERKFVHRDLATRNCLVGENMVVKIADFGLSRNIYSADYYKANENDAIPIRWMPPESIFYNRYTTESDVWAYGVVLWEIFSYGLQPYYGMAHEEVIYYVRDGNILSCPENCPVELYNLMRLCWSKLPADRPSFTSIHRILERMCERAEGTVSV

With CNC(=O)[C@@H]1CC[C@@H](n2c(-c3ccc4cnccc4c3)nc3ccc(C(=O)NCc4cccc(C(N)=O)c4)cc32)C1 the remaining binding was 90% (binding; competition with immobilised ligand; 1 µM).
N#Cc1ccc(Nc2ccc3[nH]c(=O)[nH]c3c2)c(Cl)c1 has a remaining binding of 100% (cell-free assay; competition with immobilised ligand; 1 µM).
The remaining binding of CN(CCCC(F)(F)F)c1nccc(-c2cnn3ncccc23)n1 is reported as 100% (binding; 1 µM).
The remaining binding of CC(=O)c1c(NS(C)(=O)=O)c2cc(-c3ccc(Cl)cc3)c(-c3ccc(Cl)cc3Cl)nc2n(C)c1=O is reported as 99% (cell-free assay; competition with immobilised ligand; 1 µM).
The remaining binding of O=C(NCCCN1CCOCC1)c1ccc(Nc2nccc(-c3cc4ccccc4s3)n2)cc1 is reported as 77% (binding; competition with immobilised ligand; 1 µM).
The remaining binding of c1cnn2ncc(-c3ccnc(N4CCC45COC5)n3)c2c1 is reported as 80% (binding; 1 µM).
For FC(F)(F)c1ccc2c(c1)nc(-c1cccnc1)n2C1CC1, the remaining binding was 100% (cell-free assay; competition with immobilised ligand; 1 µM).
COc1ncc2cc3ccccc3nc2c1C#N gave a remaining binding of 100% (cell-free assay; competition with immobilised ligand; 5 µM).
COc1ccc2c(c1)O[C@@H](c1ccc(OC)c(OC)c1)C[C@H]2NC(=O)C1(c2ccc3c(c2)OC(F)(F)O3)CC1 has a remaining binding of 94% (cell-free assay; competition with immobilised ligand; 1 µM).
COc1ccnn2ncc(-c3ccnc(N(C)C)n3)c12 has a remaining binding of 93% (binding; 1 µM).
O=C(Nc1c[nH]nc1C(=O)NC1CCNCC1)c1cc(F)cc(F)c1 has a remaining binding of 88% (binding; competition with immobilised ligand; 1 µM).
CN(c1nccc(-c2cnn3ncccc23)n1)C1CC1 gave a remaining binding of 100% (binding; 1 µM).
For O=C1CCc2cc(Nc3cc(OC4CCOCC4)c([N+](=O)[O-])cc3Cl)ccc2N1, the remaining binding was 100% (cell-free assay; competition with immobilised ligand; 1 µM).
For C[C@H]1CCN(c2nccc(-c3cnn4ncccc34)n2)C1, the remaining binding was 80% (binding; 1 µM).
With C=CC(=O)N1CCC(C(=O)NCC(=O)N2CCN(c3nc(-c4cnc(N)nc4C(F)F)nc(N4CCOCC4)n3)CC2)CC1 the remaining binding was 79% (binding; competition with immobilised ligand; 1 µM).
With Nc1ncc2c(n1)-c1c([nH]c3ccc(C#CC4CC4)cc13)CCCC2 the remaining binding was 100% (binding; competition with immobilised ligand; 1 µM).
With O=C(NCCCN1CCOCC1)c1ccc(Nc2ncc(Cl)c(-c3ccc(Cl)s3)n2)cc1 the remaining binding was 54% (binding; competition with immobilised ligand; 1 µM).
For CCCCN(CCCC)C(=O)CN1C[C@@H](c2cc(OC)c3c(c2)OCO3)[C@H](C(=O)O)[C@H]1CC(C)(C)CCC, the remaining binding was 78.7% (cell-free assay; competition with immobilised ligand; 1 µM).
N[C@@H]1CCN(c2nccc(-c3cnn4ncccc34)n2)C1 has a remaining binding of 100% (binding; 1 µM).
With Cc1cnc(Nc2ccc(C(=O)N3CCC(N4CCCC4)CC3)cc2)nc1-c1cc2ccccc2s1 the remaining binding was 30% (binding; competition with immobilised ligand; 1 µM).
CC1CCCN1c1nccc(-c2cnn3ncccc23)n1 (stereo not shown) has a remaining binding of 100% (binding; 1 µM).
For CCC(=O)N[C@H]1CC[C@@H](C(=O)N(C)c2ccc(-c3nc4ccccc4o3)cc2)C1, the remaining binding was 100% (cell-free assay; competition with immobilised ligand; 1 µM).
